In the library only some 1.5% were active in any assay of this set; here they are far more common.
Rpn11 block = Rpn11 (human) deubiquitinase inhibition; AID 588493; inhibition, % at 20 µM; O00487; human 26S proteasome, Ub4-pepOG fluorescence polarization; 20S core pre-blocked with epoxomicin; actives 0.59% (n = 360,000);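 active = inhibition at 20 µM, scaled to each plate's controls, above about 33%, limit read from the data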
Target sequence (O00487 whole entry, looked up): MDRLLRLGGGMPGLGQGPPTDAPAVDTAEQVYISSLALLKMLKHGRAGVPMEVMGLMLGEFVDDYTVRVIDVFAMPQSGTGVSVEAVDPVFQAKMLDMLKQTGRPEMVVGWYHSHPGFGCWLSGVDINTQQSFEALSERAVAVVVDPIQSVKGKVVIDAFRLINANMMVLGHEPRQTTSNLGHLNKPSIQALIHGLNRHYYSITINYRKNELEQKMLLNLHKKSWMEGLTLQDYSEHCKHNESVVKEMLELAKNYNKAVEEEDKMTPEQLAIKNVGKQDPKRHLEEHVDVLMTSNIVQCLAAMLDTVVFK
TPT1 inh = C. albicans TPT1 enzyme inhibition | inhibition, % at 5 µM | recombinant caTPT1, FP RNA substrate dephosphorylation | AID 1962 | actives 0.81% (n = 300,000);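 active = inhibition above the mean of all tested compounds plus 3 SD, set per screening campaign, cut at about 24% in these data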;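 note: plate controls were DMSO alone for no effect and ferristatin control at 100 nM for full effect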
CSN deneddyl inh = inhibitors of human CSN-mediated cullin deneddylation | Q92905 | Purified CSN, SCF-Nedd8-OG deneddylation, fluorescence polarization | inhibition, % at 12.5 µM | actives 0.38% (n = 360,000) | AID 651999;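 active = pattern-corrected inhibition above about 35%, with an unprinted fluorescence ratio check between 0.5 and 1.5, limit read from the data, passing the limit was not always enough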;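 note: 0% = enzyme with substrate and 100% = substrate without enzyme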
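Detection – fluorescence polarization · System – HEK293T-derived human Csn5 enzyme · Controls – substrate-only high control, full reaction low control · Timing – 90 min, room temperature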
HNF4A DNA FP = change in binding of human HNF4 alpha to DNA. P41235. HNF4a-FITC DNA binding, fluorescence polarization, 1 h. activity change, % at 10 µM. actives 0.3% (n = 360,000); in the data active = activity change above about 30%, passing the limit was not always enough
The depositor's hits bear a star; / = no result given.

SMILES | Rpn11 block | TPT1 inh | CSN deneddyl inh | HNF4A DNA FP
O=C(Nc1cccc(-c2cscn2)c1)C1CCN(Cc2ccccn2)CC1 | -2 | / | 3 | 10
COc1ccc(NC(=O)CN(C)C(=O)c2cccc(S(=O)(=O)N3CCN(c4ccc(F)cc4)CC3)c2)cc1 | 6 | / | -1 | -2
CCN1CCc2c(sc(NC(=O)c3ccc(S(=O)(=O)N4CCCC4)cc3)c2C(=O)NC)C1 | 5 | 17 | 0 | 6
CCOc1cccc2cc(-c3nnc(NCc4ccc5c(c4)OCO5)s3)c(=O)oc12 | 0 | 4 | 46* | 52*
COc1ccc(N(C)S(=O)(=O)c2cccc(C(=O)Nc3cccc(C(=O)NC4CC4)c3)c2)cc1 | 3 | / | 4 | -2
Cc1ccn(CC(=O)N2CCCC(N3CCN(c4cccc(C(F)(F)F)c4)CC3)C2)n1 (centres undefined) | 1 | / | 0 | 1
c1ccc2c(CN3CCOCC3)c3ccccc3c(CN3CCOCC3)c2c1 | -14 | -7 | -4 | 32*
CCCCn1c(N)c(S(=O)(=O)c2ccc(C)cc2)c2nc3ccccc3nc21 | 18 | -2 | 39* | 5
Cc1[nH]nc2c1C(Cc1ccccc1)C(C#N)=C(N)O2 (centres undefined) | 5 | -4 | 2 | 1
O=C1NC(=O)C2(C=C(c3ccccc3)C(O)(c3ccccc3)C2)N1 (centres undefined) | -3 | / | 3 | 3
Cc1cccc(NC(=O)c2cc(S(=O)(=O)N3CCCC3)cn2C)c1 | -3 | -3 | 2 | -1
Cc1ccc(NC(=O)c2ccc(NCCN)c([N+](=O)[O-])c2)cc1 | -15 | -1 | -9 | 3
CC(C)c1ccc(-c2c(NCCc3ccccc3)c(=O)c2=O)cc1 | 6 | -1 | 1 | 4
COc1ccc2c(c1)c(=O)oc1c(C)c(OCC(=O)N3CCc4ccccc4C3)ccc12 | 3 | 1 | 36* | -9
CCOC(=O)C1=C(c2ccccc2)NC(=O)NC1c1ccc(OC)cc1 (centres undefined) | 1 | -2 | 107* | -4
CCOC(=O)C1=C(CSc2nc(-c3ccccc3)ccc2C#N)OC(N)=C(C#N)C1c1ccc(OC)cc1 (centres undefined) | / | 23 | 20 | 39*
CCc1ccc(C(=O)CSc2nc(N)cc(=O)[nH]2)cc1 | 1 | 1 | 5 | 49*
Cc1ccc2nc(-c3ccccn3)c(Nc3ccccc3C)n2c1 | 6 | -3 | -2 | 39*
CCCCC(CC)CN=C(N)NC(N)=NCCCCCCN=C(N)NC(N)=NCC(CC)CCCC (centres undefined) | 102* | -1 | 127* | 98*
COc1cccc(/C=N/Nc2ncnc3c2[nH]c2ccc(C)cc23)c1OC | 4 | 3 | 68* | 52*
C#CCOCCOCCOCCNc1nc(N2CCN(C(=O)CCCCCCCCCCNC(=O)[C@H](CCCCN)n3cc(CCO)nn3)CC2)nc(N2CCN(C(=O)CCCCCCCCCCNC(=O)[C@H](CCCN=C(N)N)n3cc(C[C@@H](C)CC)nn3)CC2)n1 | 77* | 5 | 109* | 164
C=CC(=O)Nc1cccc(Nc2nc(N[C@H]3CC[C@H](N(C)C)CC3)nc3c2ncn3C(C)C)c1 | 68* | / | 112* | 40
CC1(C(=O)Nc2ccc3c(c2)OCCO3)CN(S(C)(=O)=O)CC(=O)N1CCc1ccc(O)cc1 (centres undefined) | / | / | -2 | 1
N#C/C(=C\c1ccc(N2CCOCC2)c([N+](=O)[O-])c1)c1nc2ccccc2[nH]1 | 1 | 2 | -3 | -1
CC(/C=C/c1ccc(N(C)C)cc1)=N\N=C1\NC(=O)CC(C(=O)Nc2ccccc2)S1 (centres undefined) | / | 19 | 6 | 34*
SMILES | Rpn11 block | TPT1 inh | CSN deneddyl inh | HNF4A DNA FP
Cc1cc(C)n2c(NC3CCCCC3)c(CC(C)C)nc2n1 | / | / | -1 | 108*
Cc1cc(C)cc(NC(=O)c2cc(S(=O)(=O)N3CCCC3)cn2C)c1 | -6 | -3 | -5 | 53*
S=c1[nH]nc(C2CCCCC2)n1/N=C/c1ccc(Br)cc1 | -1 | -1 | -7 | -3
Cc1ccccc1-n1c(SCC(N)=O)nc2sc(-c3ccccc3)cc2c1=O | -1 | -3 | 1 | -1
CCn1c(=O)c(C(=O)CN2CCCc3ccccc32)c(N)n(Cc2ccccc2)c1=O | / | 14 | 48* | 88
C=CCn1c(SCC(=O)c2c(C)[nH]c3ccccc23)nnc1-c1ccncc1 | -7 | -8 | 36* | 5
Cc1cn(-c2cc(NC(=O)c3ccc(C)c(NC(=O)c4cccc(-c5cn[nH]c(=O)c5)c4)c3)cc(C(F)(F)F)c2)cn1 | 107* | -1 | 13 | 25
CCOC(=O)C1=C(O)/C(=C\c2ccc(CNS(=O)(=O)c3ccc(Br)cc3)o2)N=C1C | 10 | 11 | 52* | 16
Cc1ccc(OCCCC(=O)NC2CCCCC2)cc1 | 1 | -1 | -2 | 0
O=C(Nc1nc2c(s1)CN(Cc1ccccc1)CC2)C1CCC1 | 18 | 10 | 5 | 8
O=C1CC(Cc2ccc(Br)cc2)C(=O)N1c1ccccc1 (centres undefined) | -2 | -1 | -1 | 1
Cn1c(/C=C/c2ccc([N+](=O)[O-])o2)nc2ccccc2c1=O | / | -40 | 29 | 59*
CCOc1ccc(C2C(C(=O)C3CC3)N3C=C(C#N)C=CC3C2(C#N)C#N)cc1 (centres undefined) | / | 50* | / | /
C/C=C\C=C/C(=O)Nc1cccc(C2=NOC3(C2)C[C@@H](C(N)=O)N(C(=O)/C=C/C=C\C)C3)c1 (some centres undefined) | 52* | 5 | 64* | -41
CCCOc1ccc(C2/C(=C(/O)c3ccc(F)cc3)C(=O)C(=O)N2CCCN(C)C)cc1 (centres undefined) | 6 | 0 | 39* | 4
Cn1c2c(c(=O)n(C)c1=O)C(C(F)(F)F)(C(F)(F)F)N=C(CCC1CCCCC1)N2 | -1 | 1 | 54* | -2
O=C(CCN1C(=O)/C(=C\c2cccs2)SC1=S)Nc1nccs1 | / | -1 | 8 | 38*
COc1ccc(Br)cc1CN1CCN(Cc2c[nH]c3ccccc23)CC1 | -16 | -2 | 6 | 59*
Cc1cc(C)c2nc3sc(=Cc4ccc(-c5ccccc5C(=O)O)o4)c(=O)n3c2c1 | / | / | 142* | 72
CNC[C@H]1OCc2ccccc2-c2ccccc2C(=O)N([C@H](C)CO)C[C@H]1C | -9 | / | -2 | -3
CCN(C(=O)COC(=O)/C=C/c1nc2ccccc2s1)c1c(N)n(Cc2ccccc2)c(=O)[nH]c1=O | 0 | / | -1 | 1
CCOC(=O)c1cc(-c2ccccc2)sc1NC(=S)Nc1cc(C)ccn1 | / | -3 | 16 | 47*
CCN/C=C(\C#N)S(=O)(=O)c1ccc(Br)cc1 | 1 | 0 | 100* | 1
CCOc1ccccc1C(=O)Nc1ccc(-n2nncc2C(C)(C)C)cc1 | -12 | -3 | -6 | 70*
CC(=O)Nc1ccc(SCC(=O)c2c(N)n(Cc3ccccc3)c(=O)n(C)c2=O)cc1 | 2 | 1 | 0 | 1
